Common to all, as to type: cell-based
Data set [1] deals with T1, Signal transducer and activator of transcription 3 (Homo sapiens, UniProt P40763). Nature of the data set: Inhibition of […] activation in human HeLa cells incubated […] for 16 hrs followed by compound addition measured after 4 hrs by luciferase reporter gene assay. In a few lines: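 NF-κB pathway in AD-293 or HeLa cells stimulated with 50 ng/mL TNF-α; compound treatment 4 h; luciferase activity read from cell extracts; EC50 derived.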
T1 sequence (P40763 whole entry): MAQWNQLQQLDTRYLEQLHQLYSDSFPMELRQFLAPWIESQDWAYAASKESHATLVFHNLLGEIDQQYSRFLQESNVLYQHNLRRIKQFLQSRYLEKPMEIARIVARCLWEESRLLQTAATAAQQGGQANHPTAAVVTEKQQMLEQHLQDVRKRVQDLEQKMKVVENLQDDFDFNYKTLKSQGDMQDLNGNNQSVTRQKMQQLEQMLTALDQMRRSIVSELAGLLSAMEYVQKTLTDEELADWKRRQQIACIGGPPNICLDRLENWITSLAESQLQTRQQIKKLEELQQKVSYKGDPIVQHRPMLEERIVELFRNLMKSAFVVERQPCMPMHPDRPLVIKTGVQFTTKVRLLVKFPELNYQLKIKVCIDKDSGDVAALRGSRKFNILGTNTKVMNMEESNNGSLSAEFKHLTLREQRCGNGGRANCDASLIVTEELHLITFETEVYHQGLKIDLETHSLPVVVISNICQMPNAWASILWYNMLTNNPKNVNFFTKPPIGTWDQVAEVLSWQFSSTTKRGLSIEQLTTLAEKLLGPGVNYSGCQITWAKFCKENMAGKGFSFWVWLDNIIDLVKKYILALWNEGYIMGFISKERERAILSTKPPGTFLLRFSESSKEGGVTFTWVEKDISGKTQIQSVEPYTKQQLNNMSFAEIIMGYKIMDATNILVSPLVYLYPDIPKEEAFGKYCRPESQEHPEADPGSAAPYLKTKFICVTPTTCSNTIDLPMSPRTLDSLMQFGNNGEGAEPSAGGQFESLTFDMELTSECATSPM

The target in data set [2] is T1, Signal transducer and activator of transcription 3. In words: Inhibition of IFNgamma-stimulated STAT3 activation in human HeLa cells incubated with IFNgamma for 16 hrs followed by compound addition measured after 24 hrs by luciferase reporter gene assay. In a few lines: (§1)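 AD-293 or HeLa cells in DMEM/10% FBS stimulated with 20 pg/mL IFN-γ; compound treatment 24 h; luciferase activity measured in cell extracts; EC50 derived.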
(In general: Reporter assays use an easily measured gene product as a stand-in for the process of interest.)

Data set [3] relates to HeLa. In words: Cytotoxicity against human HeLa cells. The essentials: (§2)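 AD-293 or HeLa cells grown in high-glucose DMEM with 10% FBS and 1% penicillin-streptomycin; compound exposure 24 h; cytotoxicity reported as CC10.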
The target in data set [4] is T1, Signal transducer and activator of transcription 3. Nature of the data set: Inhibition of IL-6 stimulated STAT3 activation in human AD293 cells incubated with IL-6 for 16 hrs followed by compound addition measured after 6 hrs by luciferase reporter gene assay. In a few lines: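 AD-293 cells stimulated with 2.5 μg/mL IL-6; compound treatment 6 h; luciferase activity read from cell extracts; EC50 derived.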

Data set [5] relates to AD293. Nature of the data set: (§3) Cytotoxicity against human AD293 cells. The note with it: ad293. The essentials: as §2
The target in data set [6] is T1, Signal transducer and activator of transcription 3. In words: Inhibition of IFNgamma-stimulated STAT3 activation in human AD293 cells incubated with IFNgamma for 16 hrs followed by compound addition measured after 24 hrs by luciferase reporter gene assay. In a few lines:
as §1

Data set [7] has the same target. Nature of the data set: Inhibition of […] activation in human AD293 cells incubated […] for 16 hrs followed by compound addition measured after 4 hrs by luciferase reporter gene assay.
Data set [8] in a line: as §3. As to conditions: AD293 cells. In a few lines: as §2

pEC50: −log10 of the molar value. Where only a bound is given, the exact number is not on record here.

For orientation: pEC50 means −log10 of the EC50, conventionally taken in molar units. Read a high pEC50 as a small EC50. As a reminder, the CC50 is the concentration at which the toxic effect on the cells reaches its halfway point.

For `CC(=O)O[C@@H]1COC(=O)/C1=C/C[C@@H]1[C@@]2(CC[C@@H]3[C@](C)(CO)[C@H](O)CC[C@]31C)CO2`, the pEC50 in data set [1] was 5.12; in data set [2] it was below 5.00; in data set [4], 5.52; in data set [6], 5.59; in data set [7], 5.07. The CC10 in data set [3] and in data set [5] was above 10 µM each time.

Turning to `C=C1CC[C@H]2[C@@](C)(CCC(=O)[C@@]2(C)COC(C)=O)[C@@H]1C/C=C1/C(=O)OC[C@@H]1O[Si](C)(C)C(C)(C)C`, the pEC50 in data set [1], in data set [2], in data set [4], in data set [6] and in data set [7] was below 5.00 in each case. Besides, the CC10 in data set [3] and in data set [5] was above 10 µM in each case.

As for `C=C1CC[C@@H]2[C@](C)(CO)[C@H](O)CC[C@@]2(C)[C@@H]1C/C=C1/C(=O)OC[C@H]1O` [ANDROGRAPHOLIDE], the pEC50 in data set [1], in data set [2], in data set [4], in data set [6] and in data set [7] was below 5.00 in each case. Besides, the CC10 in data set [3] and in data set [5] was above 10 µM in each case.

As for `C=C1CC[C@@H]2[C@](C)(CO[Si](C)(C)C(C)(C)C)[C@H](O)CC[C@@]2(C)[C@@H]1C/C=C1/C(=O)OC[C@@H]1OC(C)=O`, the negative-log EC50 (pEC50) in data set [1] is 5.00; in data set [2], 5.03; in data set [4], 5.49; in data set [6], 5.09; in data set [7], 5.14. The same compound yielded a CC10 in data set [3] above 10 µM. For the same compound, in data set [8], the CC50 was 6.83 µM.

For `C=C1CC[C@H]2[C@@](C)(CCC(=O)[C@@]2(C)CO)[C@@H]1C/C=C1/C(=O)OC[C@@H]1O[Si](C)(C)C(C)(C)C`, the pEC50 in data set [1], in data set [2], in data set [4], in data set [6] and in data set [7] was below 5.00 throughout. Also, the CC10 in data set [3] and in data set [5] was above 10 µM each time.

For `C[C@@]12CCC(=O)[C@@](C)(CO)[C@H]1CC[C@]1(CO1)[C@H]2C/C=C1/C(=O)OC[C@H]1O`, the pEC50 in data set [1], in data set [2], in data set [4], in data set [6] and in data set [7] was below 5.00 throughout. Moreover, the CC10 in data set [3] and in data set [5] was above 10 µM each time.

`CC(=O)OC[C@]1(C)C(=O)CC[C@@]2(C)[C@H](C/C=C3/C(=O)OC[C@@H]3O[Si](C)(C)C(C)(C)C)[C@@]3(CC[C@@H]21)CO3`: the negative logarithm of the EC50 (pEC50) in data set [1] is 5.15; in data set [2], below 5.00; in data set [4] it was 5.59; in data set [6], 5.65; in data set [7], below 5.00. Also, the CC10 in data set [3] and in data set [5] was above 10 µM throughout.

Take `C=C1CC[C@@H]2[C@](C)(COC(C)=O)[C@H](OC(C)=O)CC[C@@]2(C)[C@@H]1C/C=C1/C(=O)OC[C@@H]1O[Si](C)(C)C(C)(C)C`: the pEC50 in data set [1], in data set [2], in data set [4], in data set [6] and in data set [7] was below 5.00 throughout. The CC10 in data set [3] and in data set [5] was above 10 µM in each case.

Regarding `CC(C)(C)[Si](C)(C)OC[C@]1(C)C(=O)CC[C@@]2(C)[C@H](C/C=C3/C(=O)OC[C@H]3O)[C@]3(CC[C@@H]21)CO3`, the negative-log EC50 (pEC50) in data set [1], in data set [2], in data set [4], in data set [6] and in data set [7] was below 5.00 each time. Besides, the CC10 in data set [3] is above 10 µM. In data set [8], this compound showed a CC50 of 8.31 µM.

In the case of `CC(=O)OC[C@]1(C)C(=O)CC[C@@]2(C)[C@H](C/C=C3/C(=O)OC[C@H]3O[Si](C)(C)C(C)(C)C)[C@@]3(CC[C@@H]21)CO3`, the negative logarithm of the EC50 (pEC50) was below 5.00 in data set [1]; below 5.00 in data set [2]; 5.10 in data set [4]; 5.24 in data set [6]; below 5.00 in data set [7]. Further, the CC10 in data set [3] and in data set [5] was above 10 µM each time.

Regarding `C=C1CC[C@H]2[C@@](C)(CCC(=O)[C@@]2(C)CO[Si](C)(C)C(C)(C)C)[C@@H]1C/C=C1/C(=O)OC[C@H]1OC(C)=O`, the negative-log EC50 (pEC50) was 5.34 in data set [1]; 5.35 in data set [2]; 6.00 in data set [4]; 5.71 in data set [6]; 5.12 in data set [7]. Moreover, the CC10 in data set [3] was above 10 µM. The 50% cytotoxic concentration (CC50) in data set [8] came to 7.35 µM.

For `C=C1CC[C@@H]2[C@](C)(CO)[C@H](O)CC[C@@]2(C)[C@@H]1C/C=C1/C(=O)OC[C@@H]1O[Si](C)(C)C(C)(C)C`, the negative logarithm of the EC50 (pEC50) in data set [1], in data set [2], in data set [4], in data set [6] and in data set [7] was below 5.00 in each case. Besides, the CC10 in data set [3] and in data set [5] was above 10 µM throughout.

On to `C=C1CC[C@H]2[C@@](C)(CCC(=O)[C@@]2(C)CO[Si](C)(C)C(C)(C)C)[C@@H]1C/C=C1/C(=O)OC[C@H]1O`, for which the negative-log EC50 (pEC50) was 5.06 in data set [1]; 5.05 in data set [2]; 5.19 in data set [4]; 5.46 in data set [6]; 5.11 in data set [7]. Besides, the CC10 in data set [3] was above 10 µM. The compound also came in with a half-maximal cytotoxic concentration (CC50) in data set [8] of 2.35 µM.

On to `C=C1CC[C@H]2[C@@](C)(CCC(=O)[C@@]2(C)CO)[C@@H]1C/C=C1/C(=O)OC[C@H]1O[Si](C)(C)C(C)(C)C`, for which the pEC50 in data set [1], in data set [2], in data set [4], in data set [6] and in data set [7] was below 5.00 in each case. Further, the CC10 in data set [3] and in data set [5] was above 10 µM throughout.

On to `C=C1CC[C@H]2[C@@](C)(CCC(=O)[C@@]2(C)CO)[C@@H]1C/C=C1/C(=O)OC[C@@H]1OC(C)=O`, for which the negative logarithm of the EC50 (pEC50) in data set [1], in data set [2], in data set [4], in data set [6] and in data set [7] was below 5.00 in each case. Further, the CC10 in data set [3] and in data set [5] was above 10 µM each time.

For `CC(=O)OC[C@]1(C)C(=O)CC[C@@]2(C)[C@H](C/C=C3/C(=O)OC[C@@H]3O[Si](C)(C)C(C)(C)C)[C@]3(CC[C@@H]21)CO3`, the pEC50 in data set [1] was 5.00; in data set [2], below 5.00; in data set [4] it was 5.58; in data set [6] it was 5.59; in data set [7], below 5.00. Besides, the CC10 in data set [3] and in data set [5] was above 10 µM each time.

`C=C1CC[C@H]2[C@@](C)(CCC(=O)[C@@]2(C)CO[Si](C)(C)C(C)(C)C)[C@@H]1C/C=C1/C(=O)OC[C@@H]1O`: the pEC50 is below 5.00 in data set [1]; below 5.00 in data set [2]; 5.36 in data set [4]; 5.33 in data set [6]; below 5.00 in data set [7]. Also, the CC10 in data set [3] and in data set [5] was above 10 µM in each case.

For the compound `CC(C)(C)[Si](C)(C)OC[C@]1(C)C(=O)CC[C@@]2(C)[C@H](C/C=C3/C(=O)OC[C@H]3O[Si](C)(C)C(C)(C)C)[C@]3(CC[C@@H]21)CO3`, the pEC50 was below 5.00 in data set [1]; below 5.00 in data set [2]; below 5.00 in data set [4]; 5.36 in data set [6]; below 5.00 in data set [7]. In addition, the CC10 in data set [3] and in data set [5] was above 10 µM in each case.

For the compound `C=C1CC[C@H]2[C@@](C)(CCC(=O)[C@@]2(C)CO)[C@@H]1C/C=C1/C(=O)OC[C@H]1OC(C)=O`, the pEC50 is below 5.00 in data set [1]; below 5.00 in data set [2]; 5.21 in data set [4]; 5.10 in data set [6]; below 5.00 in data set [7]. Further, the CC10 in data set [3] and in data set [5] was above 10 µM each time.

As to `CC(C)(C)[Si](C)(C)O[C@@H]1COC(=O)/C1=C/C[C@@H]1[C@]2(CC[C@@H]3[C@](C)(CO)[C@H](O)CC[C@]31C)CO2`, the pEC50 is below 5.00 in data set [1]; below 5.00 in data set [2]; 5.52 in data set [4]; 5.46 in data set [6]; below 5.00 in data set [7]. Further, the CC10 in data set [3] and in data set [5] was above 10 µM throughout.

With `C=C1CC[C@H]2[C@@](C)(CCC(=O)[C@@]2(C)COC(C)=O)[C@@H]1C/C=C1/C(=O)OC[C@H]1O[Si](C)(C)C(C)(C)C`, the pEC50 in data set [1], in data set [2], in data set [4], in data set [6] and in data set [7] was below 5.00 each time. The CC10 in data set [3] and in data set [5] was above 10 µM throughout.

Consider `C=C1CC[C@@H]2[C@](C)(COC(C)=O)[C@H](OC(C)=O)CC[C@@]2(C)[C@@H]1C/C=C1/C(=O)OC[C@H]1O[Si](C)(C)C(C)(C)C`, for which the negative logarithm of the EC50 (pEC50) in data set [1] was below 5.00; in data set [2], below 5.00; in data set [4], below 5.00; in data set [6], 5.09; in data set [7], below 5.00. In addition, the CC10 in data set [3] and in data set [5] was above 10 µM each time.

The values above are taken from ChEMBL document CHEMBL4152363, “Andrographolide derivative as STAT3 inhibitor that protects acute liver damage in mice” (Bioorg Med Chem, 2018).
